Screens (PubChem BioAssay)
Rows were chosen to be rich in hits. Some 3.7% of all compounds tested hit in one or more screens of this group.
KCNQ1 pot: potentiates or activates the human KCNQ1 potassium channel; B-score at 10 µM; CHO-K1 KCNQ1, thallium flux FluxOR fluorescence; active compounds read high; 310,000 compounds, 0.35% hits;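 active means fluorescence ratio B-score, a plate-corrected score, at least three library SD, with initial intensity B-score within 5 SD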
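Doses: Single concentration per compound, DMSO matched to controls | Test system: KCNQ1-transfected CHO-K1 cells | Timing: 90 min dye loading and 20 min compound exposure, both at room temperature | Measured by: Kinetic FluxOR thallium fluorescence, 10-s 1-Hz baseline, 110-s post-stimulus read | Medium: Assay buffer with matched DMSO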
hERG rescue: shields human hERG channel from block by proarrhythmic agents. Q12809. CHO-hERG, FluxOR thallium flux, dofetilide IC70 present. activation (rescue from dofetilide block), less the hit threshold, % at 10 µM. 310,000 compounds, 0.51% hits;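 active means activation above the mean of controls blocked by dofetilide plus 5 SD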;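 further: thallium influx through hERG after potassium depolarization seen as dye fluorescence rise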
Target sequence (Q12809 whole entry, looked up): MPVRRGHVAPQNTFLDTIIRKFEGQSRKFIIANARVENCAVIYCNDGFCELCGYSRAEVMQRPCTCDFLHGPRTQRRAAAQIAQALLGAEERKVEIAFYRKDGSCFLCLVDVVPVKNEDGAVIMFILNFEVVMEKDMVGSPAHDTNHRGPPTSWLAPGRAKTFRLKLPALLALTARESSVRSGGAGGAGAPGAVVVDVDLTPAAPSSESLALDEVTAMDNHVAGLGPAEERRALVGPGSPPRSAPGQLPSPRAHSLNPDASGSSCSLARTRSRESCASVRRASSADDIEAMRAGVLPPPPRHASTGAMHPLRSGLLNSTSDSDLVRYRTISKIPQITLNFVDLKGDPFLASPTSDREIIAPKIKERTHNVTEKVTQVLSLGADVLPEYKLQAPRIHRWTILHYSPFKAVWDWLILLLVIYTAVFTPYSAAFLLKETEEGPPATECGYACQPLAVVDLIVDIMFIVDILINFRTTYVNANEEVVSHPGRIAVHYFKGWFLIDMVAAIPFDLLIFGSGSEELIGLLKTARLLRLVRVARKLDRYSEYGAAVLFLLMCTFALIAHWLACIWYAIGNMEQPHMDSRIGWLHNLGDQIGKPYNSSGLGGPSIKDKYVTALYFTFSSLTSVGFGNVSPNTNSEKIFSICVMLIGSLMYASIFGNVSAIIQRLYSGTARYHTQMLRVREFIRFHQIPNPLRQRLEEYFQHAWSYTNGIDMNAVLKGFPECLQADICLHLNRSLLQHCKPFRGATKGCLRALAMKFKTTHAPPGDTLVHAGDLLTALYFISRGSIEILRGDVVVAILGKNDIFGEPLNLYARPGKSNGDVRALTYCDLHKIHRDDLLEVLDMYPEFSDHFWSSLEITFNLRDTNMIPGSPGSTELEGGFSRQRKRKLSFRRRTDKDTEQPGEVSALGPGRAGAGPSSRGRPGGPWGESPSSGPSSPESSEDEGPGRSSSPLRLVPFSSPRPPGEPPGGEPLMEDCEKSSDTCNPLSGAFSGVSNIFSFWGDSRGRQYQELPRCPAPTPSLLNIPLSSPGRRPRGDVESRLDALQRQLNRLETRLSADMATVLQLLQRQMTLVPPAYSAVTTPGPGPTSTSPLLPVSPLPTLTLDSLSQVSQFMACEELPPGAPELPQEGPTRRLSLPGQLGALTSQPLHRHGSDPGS
KCNK3 block: human KCNK3 channel inhibition, primary screen | CHO-KCNK3 thallium flux, FluxOR fluorescence; active compounds read low | 340,000 compounds, 0.84% hits | B-score at 10 µM | AID 602410;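 active means B-score under library mean minus 4 SD, starting fluorescence ratio at most library mean plus 5 SD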;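 further: more negative B-score means stronger inhibition of thallium flux through KCNK3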
Kir21 inh: inhibitors of mouse Kir2.1 inward-rectifier potassium channel; AID 1672; B-score at 10 µM; 310,000 compounds, 0.85% hits; HEK293-Kir2.1, FluxOR thallium flux fluorescence; active compounds read low; P35561;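 active means fluorescence ratio B-score at or below minus 3 SD of library scores, with starting-brightness B-score within 2 SD, cut at about -4.2 in these data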;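 further: channel flux triggered by added potassium and thallium sulfate stimulus; B-score of peak minus minimum fluorescence over baseline after thallium stimulus; more negative B-score means stronger Kir2.1 block with less thallium influx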
KCNK9 block: human KCNK9 channel inhibition; Q9NPC2; HEK293 KCNK9, FluxOR thallium flux fluorescence; active compounds read low; B-score at 10 µM; AID 488922; 310,000 compounds, 1.2% hits;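 active means ratio B-score over 3 SD below the library mean, with starting fluorescence within 5 SD of its mean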;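 further: negative B-score means less thallium flux so channel inhibition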
KCNQ1 inh: human KCNQ1 channel inhibition; CHO-K1 KCNQ1, FluxOR thallium flux fluorescence; active compounds read high; 310,000 compounds, 1.3% hits; P51787; AID 2642; B-score at 10 µM;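 active means compounds whose thallium flux B-score, printed positive for inhibition, exceeds three library SD while starting fluorescence stays within three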;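 further: channel opened by potassium depolarization with thallium stimulus after 20 min compound exposure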
KCNK9 inh conf: confirmation of human KCNK9 potassium channel inhibitors | shares compounds with KCNK9 block | HEK293 KCNK9 cells, FluxOR thallium flux fluorescence | inhibition, % at 10 µM | 4,900 compounds, 43% hits | AID 492992;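 active means thallium signal inhibited by more than 5 SD of the compound-free buffer control wells, on both duplicate plates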;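 further: 0% = assay buffer control wells without compound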
Kir21 sel: tests whether KCNK9 modulators also affect mouse Kir2.1 | shares compounds with KCNK9 block | Kir2.1 cells, FluxOR thallium flux fluorescence | inhibition, % at 10 µM | 4,900 compounds, 4% hits | AID 492993;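 active means thallium signal drop more than 5 SD beyond the mean of the no-compound control wells, seen in both duplicate plates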;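 further: signal is fluorescence rise after thallium addition divided by baseline fluorescence; plate controls were assay buffer only for no effect and full block by chlorpromazine control for full effect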
HEK293 Tl ctr: non-induced cell nonspecific activity of KCNK9 modulators; shares compounds with KCNK9 block; non-induced KCNK9-HEK293, FluxOR thallium flux; inhibition, % at 10 µM; 4,900 compounds, 40% hits; AID 492997;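 active means thallium signal drop beyond 5 SD of the untreated control mean, on both duplicate plates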;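 further: plate controls were buffer only IC0 wells for no effect and SID17386958 at its maximal inhibitory level for full effect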
Active calls of the source: *; i = inactive; x = not tested or not shown.

SMILES | KCNQ1 pot | hERG rescue | KCNK3 block | Kir21 inh | KCNK9 block | KCNQ1 inh | KCNK9 inh conf | Kir21 sel | HEK293 Tl ctr
Cc1nc2ccccc2n1/C(=N\S(=O)(=O)c1ccccc1)c1ccccc1 | i | -0.2 | i | 1.71 | i | i | x | x | x
CCOC(=O)c1nnn(-c2nonc2-n2cccc2)c1CCl | i | -10.4 | i | 1.28 | i | i | x | x | x
COc1ccccc1NC(=O)CNC(=O)c1ccc([N+](=O)[O-])cc1 | i | -9.7 | i | -1.06 | i | i | x | x | x
N#CC1=C2N=C(N)c3ccccc3N2C2=C(C(=O)CCC2)C1c1ccccc1F (stereo unspecified) | i | -10.1 | i | 0.95 | i | i | x | x | x
CCCc1nc(C)c2c(=O)[nH]c(-c3cc(S(=O)(=O)N4CCN(CC)CC4)ccc3OCC)nn12 | i | -7.4 | i | -0.88 | i | i | x | x | x
Cc1ccc(Nc2nc(Cl)nc(NC(C)(C)C)n2)cc1 | i | -7.1 | i | -0.18 | i | i | x | x | x
CCCCCCCCCCCCCCCC[N+](C)(C)CCl | x | x | i | x | x | x | x | x | x
Cc1cccc2sc(N(CCN(C)C)C(=O)c3cc(Cl)sc3Cl)nc12 | i | -10.4 | i | 0.04 | i | i | i | i | i
O=C(NC1CCCN(Cc2ccccc2F)C1)c1cccs1 (stereo unspecified) | i | -6.7 | i | -0.38 | i | i | x | x | x
CCOCCc1nn2c(=O)cc(CSCC(=O)Nc3ccccc3)nc2s1 | i | -3.4 | i | -0.01 | i | i | x | x | x
COCCN(C(=O)c1ccc(N(C)S(=O)(=O)c2ccc(C)cc2)cc1)c1c(N)n(CC(C)C)c(=O)[nH]c1=O | x | x | i | x | x | x | x | x | x
Cc1ccc(S(=O)(=O)NC2(C(F)(F)F)C(=O)Nc3c2c(=O)[nH]c(=O)n3-c2ccccc2)cc1 (stereo unspecified) | i | -4.9 | i | -0.12 | i | i | x | x | x
O=C(NCc1ccco1)c1ccc2c(c1)N(Cc1ccccc1)C(=O)CS2 | i | -14.1 | i | -0.92 | i | i | i | i | i
CCSc1nc2c(sc3ccccc32)c(=O)n1C(C)C | 13* | 6.1* | i | -0.64 | -11.1* | i | 46.5%* | i | i
CCCCCN(C(=O)CCC(=O)OCC(=O)N1CCCCC1CC)c1c(N)n(CCCC)c(=O)[nH]c1=O (stereo unspecified) | x | x | i | x | x | x | x | x | x
CCOC(=O)c1ccc(-n2c(C)nc3c(cnn3-c3ccc(Cl)cc3)c2=O)cc1 | i | -6.8 | i | -0.6 | i | i | x | x | x
O=C1C2=C(Nc3ccccc3SC2c2ccco2)c2ccccc21 (stereo unspecified) | i | -9.0 | i | 0.04 | -18.5* | 13* | 65.0%* | i | 30.5%*
CCOc1nc(C)ccc1-c1noc(-c2cccnc2)n1 | i | -0.7 | i | 2.19 | i | i | x | x | x
CCOc1cc(N2CCOCC2)c(OCC)cc1NC(=O)CN1CCC(Cc2ccccc2)CC1 | i | -4.0 | i | -1.83 | i | i | i | i | i
CCN(Cc1ccccc1)C(c1ccncc1)c1nnnn1C(C)(C)C (stereo unspecified) | i | 0.2 | i | -0.25 | i | i | x | x | x
CC1=NN(c2ccc(Cl)cc2)C(=O)C1C(c1cccc(O)c1)c1c(C)[nH]n(-c2ccc(Cl)cc2)c1=O (stereo unspecified) | i | -3.0 | i | -0.77 | i | i | i | i | i
COc1ccc(N2CCN(C(=O)COC(=O)Cc3cccc(OC)c3)CC2)cc1 | i | -18.2 | i | 1.31 | i | i | x | x | x
NC(=O)c1ccccc1N | i | -3.9 | i | 0.01 | i | i | x | x | x
COc1ccccc1NC(=S)NC(=O)c1c(-c2ccccc2Cl)noc1C | i | -7.2 | i | -0.18 | i | i | i | i | i
Cc1ccc(-c2csc(NC(=O)CSC3=NCCS3)n2)cc1 | i | -16.5 | i | -0.74 | i | i | i | i | i
SMILES | KCNQ1 pot | hERG rescue | KCNK3 block | Kir21 inh | KCNK9 block | KCNQ1 inh | KCNK9 inh conf | Kir21 sel | HEK293 Tl ctr
Cc1cc(C)n(CC(O)CN2c3ccccc3Sc3ccccc32)n1 (stereo unspecified) | i | -11.2 | i | -3.86 | i | 6* | i | i | i
Cn1c2ccccc2c(=O)c2cc(C#Cc3ccc(N)cc3)ccc21 | i | -21.1 | i | 1.46 | -8.46* | i | 38.0%* | i | 25.5%*
CCOC(=O)C1=C(C)N=C2SCCC(=O)N2C1c1cccs1 (stereo unspecified) | i | -1.0 | i | -0.05 | i | i | x | x | x
O=C(c1ccccc1)c1ccc(OCCOCCN2CCN(Cc3ccccc3)CC2)cc1 | i | -24.6 | i | -1.88 | i | i | i | i | i
CCN(CC)c1nc(C)nc2c1cnn2CCc1ccccc1 | i | -12.1 | i | -2.06 | i | i | i | i | i
Cc1ccc(C)c(Oc2cc(NN3CCCCC3)c([N+](=O)[O-])cc2[N+](=O)[O-])c1 | i | -7.7 | i | -1.11 | -10.6* | i | 32.0%* | i | i
Cc1cccc2sc(N(CCCN(C)C)C(=O)c3ccc(C(=O)c4ccccc4)cc3)nc12 | i | -22.8 | i | 1.48 | i | i | i | i | i
Cc1ccc(/C=N/n2cnc3sc(C)c(C)c3c2=O)o1 | i | -8.8 | i | 0.7 | i | i | i | i | i
Cc1cc(NC(=O)CSCC(=O)Nc2cc(Cl)ccc2N2CCN(C)CC2)no1 | x | x | i | x | x | x | x | x | x
Cc1cc(C)n2nc(CNS(=O)(=O)c3ccc(F)cc3)nc2n1 | i | -3.6 | i | 0.95 | i | i | x | x | x
Cc1ccc(NC(=O)c2ccccc2)cc1 | i | -13.0 | i | 0.1 | i | i | x | x | x
Cc1cc(C(=O)N2CCCC(C(=O)c3ccc4ccccc4c3)C2)nn1C (stereo unspecified) | i | -5.6 | i | -0.27 | i | i | i | i | i
N#Cc1cnn2ccc(-c3cc(N4CCOCC4)ccc3[N+](=O)[O-])nc12 | i | -9.8 | i | 0.07 | i | i | x | x | x
CN(C)CC/C=C1\c2ccccc2Sc2cc(F)c(Cl)cc21 | i | -17.9 | i | -4.81* | i | i | i | 49.0%* | i
